# Only some compounds are listed: those with a hit (about 2.3% of all), similar ones and a draw of the others.
# UBC13 polyUb = UBC13 polyubiquitin chain formation inhibitors, primary screen, biochemical, TR-FRET, uHTS; Ubiquitin-conjugating enzyme E2 N (Homo sapiens), P61088; inhibition, % at 20 µM; 0.47% of 330,000 active; AID 485273, 2010; in the data active means inhibition above about 45%, passing the limit was not always enough
# UCH37 DUB inh = inhibitors of human UCH37 deubiquitinase, primary screen, biochemical, Ub-AMC cleavage, fluorescence | Ubiquitin carboxyl-terminal hydrolase isozyme L5 (Homo sapiens), Q9Y5K5 | purified proteasome/UCH37 | inhibition, % (test concentration not listed) | 0.33% of 330,000 active;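 active means mean inhibition over replicate wells above about 20%, limit read from the data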
# Target sequence (Q9Y5K5 whole entry, looked up): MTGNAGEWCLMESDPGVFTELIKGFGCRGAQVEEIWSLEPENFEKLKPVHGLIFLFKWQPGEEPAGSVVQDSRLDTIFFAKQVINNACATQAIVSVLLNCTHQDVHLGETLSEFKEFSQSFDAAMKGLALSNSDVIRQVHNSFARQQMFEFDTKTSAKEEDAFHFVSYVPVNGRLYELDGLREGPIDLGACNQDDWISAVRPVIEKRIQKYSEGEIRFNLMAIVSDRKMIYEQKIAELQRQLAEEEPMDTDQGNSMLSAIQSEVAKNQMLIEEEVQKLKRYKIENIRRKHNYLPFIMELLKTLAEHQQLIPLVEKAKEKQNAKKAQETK
#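 Material: human UCH37 enzyme supplied as purified proteasome complex. Measure: % inhibition of Ub-AMC cleavage fluorescence. Medium: pH 7.4 Tris-HCl (50 mM) with ovalbumin, ATP-MgCl2, DTT. Times: 30 min preincubation with enzyme, 25 min cleavage at room temperature. Detection: AMC fluorescence intensity at 355/460 nm.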
# Fh CTSL1 inh = Fasciola hepatica cathepsin L1 inhibitors, primary screen, counter-screen for PFM18AAP inhibitor project, biochemical, QFRET, fluorogenic peptide substrate; recombinant F. hepatica cathepsin L1, Z-Leu-Arg-MCA fluorescence; inhibition, % at 5.96 µM; 0.49% of 300,000 active; AID 1906, 2009;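 active means inhibition above the mean of all tested compounds plus 3 SD, set per screening campaign, cut at about 17% in these data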
# PP5 inh = PP5 phosphatase inhibitors, primary screen, biochemical, fluorescence; Serine/threonine-protein phosphatase 5 (Homo sapiens), P53041; purified PP5c, OMFP substrate fluorescence; inhibition, % at 6.7 µM; 0.18% of 320,000 active;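 active means inhibition above the campaign's mean inhibition across all tested compounds plus 3 SD, cut at about 9.5% in these data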
# PP1 counter = PP1-alpha phosphatase inhibitors, primary screen, counter-screen for PP5 inhibitor project, biochemical, fluorescence, OMFP substrate, single point. AID 2235, 2010. Serine/threonine-protein phosphatase PP1-alpha catalytic subunit (Homo sapiens), P62136. purified PP1alpha. 0.9% of 320,000 active. inhibition, % at 6.7 µM;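 active means inhibition above the mean inhibition of all tested compounds plus 3 SD, computed separately for each screening campaign, cut at about 15% in these data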
# Target sequence (P62136 whole entry, looked up): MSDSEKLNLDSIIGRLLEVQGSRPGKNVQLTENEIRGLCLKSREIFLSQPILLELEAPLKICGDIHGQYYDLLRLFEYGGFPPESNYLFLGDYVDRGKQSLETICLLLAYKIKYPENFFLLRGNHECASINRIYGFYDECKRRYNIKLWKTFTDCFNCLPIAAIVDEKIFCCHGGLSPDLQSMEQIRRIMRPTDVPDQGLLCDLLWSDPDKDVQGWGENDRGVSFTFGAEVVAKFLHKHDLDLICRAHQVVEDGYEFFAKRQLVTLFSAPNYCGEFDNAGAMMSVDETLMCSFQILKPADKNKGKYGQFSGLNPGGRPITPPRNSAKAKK
# PREPL inhibitor = PREPL enzyme inhibitors, primary screen, biochemical, fluorescence polarization | Prolyl endopeptidase-like (Homo sapiens), Q4J6C6 | recombinant PREPL, fluorescence polarization activity-based probe | inhibition, % at 5.96 µM | 0.68% of 320,000 active; in the data active means inhibition above about 43%
# PP1 inh confirm = PP1 phosphatase inhibitors, confirmation, biochemical, fluorescence, OMFP substrate, triplicate. shares compounds with PP1 counter. purified PP1alpha. inhibition, % at 6.7 µM. 52% of 1,900 active. AID 2358, 2010;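 active means mean PP1 inhibition above a set limit taken from the earlier primary screen, cut at about 15% in these data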
# PP5 counter = PP5 phosphatase inhibition by PP1 hits, confirmation, counter-screen for PP1 inhibitor project, biochemical, fluorescence, triplicate | 4% of 1,900 active | purified PP5c, OMFP fluorescence | shares compounds with PP1 counter | inhibition, % at 6.7 µM;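 active means mean PP5 inhibition over triplicate wells above about 9.5% taken from the earlier PP1 screen, limit read from the data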
# Numbers stand for hits; – = inactive; · = no result shown.
SMILES,UBC13 polyUb,UCH37 DUB inh,Fh CTSL1 inh,PP5 inh,PP1 counter,PREPL inhibitor,PP1 inh confirm,PP5 counter
O=C(c1ccc(Cl)cc1)C(Cn1cncn1)C(Sc1ccccc1)c1ccccc1 (stereo not drawn),–,–,–,–,–,–,·,·
COc1ccc(-c2csc(NC(=O)c3ccccc3F)n2)cc1,–,–,–,–,–,–,·,·
CCOc1ccc(NC(=O)c2ccc(CNc3c(NC4CCCCC4)c(=O)c3=O)cc2)cc1,–,–,–,–,–,–,·,·
O=C(Nc1nnc(-c2ccc(Cl)cc2)o1)c1nc2ccccc2s1,–,–,–,–,22.1,–,26.2,–
CCN(CC)C(=O)C1=C(C)NC(=S)NC1c1ccc(C)s1 (stereo not drawn),–,–,–,–,–,–,·,·
NC(=O)CC(NC(=O)Cc1ccc(Cl)cc1)c1ccc(N2CCC(Cc3ccccc3)CC2)c([N+](=O)[O-])c1 (stereo not drawn),–,–,–,–,22.0,–,–,–
CCc1ccc(NC(=O)Cn2c(=O)c3cccn3c3ccccc32)cc1,–,–,–,–,22.0,–,18.0,–
Cc1ccc(NC(=S)NN=Cc2ccc(OCCC(C)C)cc2)c(C)c1,·,–,·,·,·,·,·,·
O=c1[nH]c(NNC(=S)NC2CCCCC2)nc2c1C1(CCCC1)Cc1ccccc1-2,–,–,–,–,19,–,–,–
O=C(COc1ccc2c3c(c(=O)oc2c1)CCCC3)N1C[C@H]2C[C@@H](C1)c1cccc(=O)n1C2,–,–,–,–,29.5,–,30.2,–
CCCCCCCCC(=O)NN=Cc1cccc(Br)c1,·,–,·,·,·,·,·,·
CSc1ccc(C=Nn2c(Cc3ccc(Br)cc3)n[nH]c2=S)cc1,·,–,·,·,·,·,·,·
CN(Cc1ccccn1)C(=O)C1CCC(=O)N(Cc2cccc(F)c2)C1 (stereo not drawn),–,–,–,–,24.3,–,–,–
CC1(c2ccc(Cl)cc2)NC(=O)N(CC(=O)Nc2ccc(N3CCCCC3)cc2)C1=O (stereo not drawn),–,–,–,–,38.9,–,–,–
C/C=C(/C)C(=O)Nc1cccc(C2=NOC3(C2)C[C@H](C(N)=O)N(C(=O)c2ccccc2)C3)c1 (stereo partly drawn),–,–,–,–,42,–,–,–
Cc1cc(C)c(NC(=O)CSc2nc3ccc(NC(=O)CSc4nnnn4Cc4ccccc4)cc3s2)c(C)c1,–,–,–,–,19.8,–,30.5,–
O=[N+]([O-])c1ccc(N2CCN(S(=O)(=O)c3ccc(Cl)cc3)CC2)cc1NCc1cccnc1,–,–,–,–,19.4,–,16.0,–
COC(=O)C1=C(CSc2nncn2C)NC(=O)NC1c1cc(C)ccc1C (stereo not drawn),–,–,–,–,–,–,·,·
CC1=NNC(=O)/C1=C\c1cn(-c2ccccc2)nc1-c1cccs1,–,–,–,–,18.5,–,–,–
CCCCCCCCCCCC1=C(O)C(=O)C=C(O)C1=O,·,–,–,–,45.8,–,35.3,–
COC(=O)c1ccccc1NC(=O)CSc1nc(N)cc(=O)[nH]1,–,–,–,–,26.2,–,–,–
O=C(CN1CCOCC1)NN=C/C=C/c1ccccc1,·,–,·,·,·,·,·,·
O=C(/C=C/c1ccoc1)c1ccccc1O,–,–,–,–,–,–,·,·
Cc1nc(N=C(N)NC(=O)NC2CCCCC2)nc2ccccc12,·,–,·,·,·,·,·,·
CCOC(=O)c1c(NC(=O)COC(=O)c2ccc(NC(=O)CC#N)cc2)sc(C(=O)NC)c1C,–,·,·,–,19.7,–,–,–
SMILES,UBC13 polyUb,UCH37 DUB inh,Fh CTSL1 inh,PP5 inh,PP1 counter,PREPL inhibitor,PP1 inh confirm,PP5 counter
Cc1ccc(NC(=O)CSc2nnc(N=CN(C)C)s2)cc1,·,–,·,·,·,·,·,·
COc1ccccc1/C=C1\SC(=S)N(CCC(=O)Nc2ccc(C(=O)O)c(O)c2)C1=O,–,–,–,–,27.4,–,–,–
COc1ccc(Cn2c(SCc3ccc(C)cc3)nc3cc(OC)c(OC)cc3c2=N)cc1Cl,–,–,–,–,21,–,–,–
COc1cccc(N=Nc2c(N)[nH]n3c(=O)cc(-c4ccccc4)nc23)c1,–,–,–,–,–,–,·,·
CCc1cc(=O)n2[nH]c(-c3ccccc3)c(-c3ccccc3)c2n1,–,–,–,–,21.7,–,21.2,–
Cc1ccccc1/C=N/Nc1nc2ccccc2[nH]1,–,·,–,–,–,–,·,·
O=C(Nc1ccc(-c2nc3ncccc3o2)cc1)c1ccc(Br)o1,–,–,–,–,24.9,–,–,–
CC(=O)C1=C(O)C(=O)N(c2cccc(Br)c2)C1c1ccc(Br)cc1 (stereo not drawn),–,–,–,–,29.2,–,25.3,–
COc1cccc(C=NNC(=O)CNC(=O)c2ccc(S(=O)(=O)N3CCCC3)cc2)c1OC,·,–,·,·,·,·,·,·
Cc1cccc(C(=O)NN=Cc2coc3ccccc3c2=O)c1,·,–,·,·,·,·,·,·
COc1ccc(C=NNC(=O)c2nn(-c3ccc(Cl)cc3)c(=O)c3c(N)scc23)cc1,·,–,·,·,·,·,·,·
NC(=NOC(=O)c1cccc([N+](=O)[O-])c1)c1ccccn1,·,–,·,·,·,·,·,·
N#CC1=C(N)OC2=C(C(=O)CCC2)[C@]12C(=O)N(CC(N)=O)c1ccccc12,–,–,–,–,–,–,·,·
O=C(NN=Cc1ccc2c(c1)OCO2)c1ccc(NC(=O)c2ccc(F)cc2)cc1,·,–,·,·,·,·,·,·
CCOc1cc(C=Nn2c(C)nc3ccccc3c2=O)ccc1O,·,–,·,·,·,·,·,·
CC(NS(=O)(=O)OCC(Cl)(Cl)Cl)c1ccc(C(C)(C)C)cc1 (stereo not drawn),·,–,–,–,19.2,–,–,–
CC(C)(C)/C(O)=C(/C#N)c1nc2ccccc2[nH]1,–,·,–,–,–,–,·,·
O=c1[nH]c(C2CCCN(S(=O)(=O)c3cccc(Cl)c3)C2)nc2c1nnn2Cc1ccc2c(c1)OCCO2 (stereo not drawn),–,–,–,–,23.7,–,–,–
CCn1cc(C=NNC(=O)c2c[nH]c3ccccc23)c(C)n1,·,–,·,·,·,·,·,·
[S-]c1nnc(-c2ccc(Br)cc2)n1-c1ccccc1.[Zn+2],–,–,–,–,20.1,–,23.6,–
O=C(Nc1nc(-c2ccccn2)cs1)c1ccc(Br)s1,–,–,–,–,30.9,–,16.7,–
COc1ccc(Cn2c(SCc3cc(C)ccc3C)nc3cc(OC)c(OC)cc3c2=N)cc1,–,–,–,–,23,–,–,–
CC(C)C[C@H](NC(=O)c1nc[nH]c1C(=O)N[C@@H](CC(C)C)C(=O)OC(C)(C)C)C(=O)OCc1ccccc1,–,–,–,–,–,–,·,·

# Screening data: PubChem, several laboratories
